Active and inactive are the calls of the source. The calls are words filed in the database; no cut-off is given here.
Tests used:
[1] = species on record: Rattus norvegicus; test: Inhibitory activity against uptake of [3H]norepinephrine into rat brain synaptosomes.; format: functional
How it was run: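 P2 synaptosomes from male Wistar rat cerebral cortex incubated with [3H]norepinephrine at 37 °C for 20 min, with compound at 5-6 concentrations. Stopped by Krebs-Henseleit dilution and glass-fibre filtration, then scintillation counting. IC50 taken as the concentration giving 50% uptake inhibition.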

[2] = system: Mus musculus; test: Effective dose against pentylenetetrazole intoxicity in mice administered orally; format: functional
[3] = biological target: GABA-A receptor; anion channel (Rattus norvegicus) (UniProt O09028+P15431+P18506+P18508+P19969+P20236+P23574+P23576+P28471+P28473+P30191+P62813+P63079+P63138+Q91ZM7+Q9ES14); test: Binding constant was determined by displacing potential to [3H]-diazepam binding in cerebral cortex homogenates of rat; format: tissue-based
How it was run: (§1)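 Wistar rat cerebral cortex homogenate incubated with compound and 2 nM [3H]diazepam at 0 °C for 60 min. Bound label trapped on glass filters and counted by scintillation. Ki = IC50/(1 + L/Kd).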

[4] = system: Mus musculus; test: Effective dose against tetrabenazine induced ptosis in mice administered orally; format: functional
How it was run: (§2)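 Male DS mice, 20-27 g, groups of five. Compound given po or sc in saline or gum arabic at 0.1 mL/10 g. Tetrabenazine 50 mg/kg sc given 1, 4 or 24 h later. Ptosis scored 1-4 at 1 h after TBZ, with ridit transformation. Dose for 50% prevention by regression.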

[5] = system: Rattus norvegicus; test: Effective dose against anticonflict effect in rats when administered through oral route; format: functional
How it was run: (§3)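 Wistar rats in groups of 5-8, Geller-Seifter conflict procedure. Rats trained to lever-press for food on a variable-interval 60-s schedule. Oral dosing. A dose counted positive when shocks exceeded 12 or shock ratio exceeded 4 over four consecutive tone periods. ED50 with 95% limits by probit.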

[6] = system: Mus musculus; test: Effective dose against tetrabenazine induced ptosis in mice administered subcutaneously; format: functional; conditions: sc; how it was run: as §2
[7] = system: Mus musculus; test: Effective dose against pentylenetetrazole intoxicity in mice administered through subcutaneous route;NE = no effect at 10 mg/kg; format: functional, organism-based; design: dose 10 mg/kg
[8] = system: Mus musculus; test: Effective dose against pentylenetetrazole intoxicity in mice administered through subcutaneous route; format: functional; conditions: sc
[9] = system: Rattus norvegicus; test: Effective dose was evaluated by their anticonflict effect in rats when administered through oral route; format: functional; how it was run: as §3
[10] = system: Mus musculus; test: Percent inhibition against tetrabenazine induced ptosis in mice administered orally at 50 mg/kg; format: functional; conditions: route oral; how it was run: as §2
[11] = Acute toxicity was measured in mice after peroral administration; format: organism-based; conditions: mouse, in vivo, po
How it was run: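 Male DS mice, 20-26 g, given compound orally; mortality checked the day after treatment in groups of 10. LD50 by probit method, or by up-and-down method of Brownlee et al. (n = 5) where estimated.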

[12] = system: Mus musculus; test: Effective dose against pentylenetetrazole intoxicity in mice administered subcutaneously; NE= no effect at 100 mg/kg; format: functional, organism-based; design: dose 100 mg/kg
[13] = system: Mus musculus; test: Percent inhibition against tetrabenazine induced ptosis in mice administered subcutaneously at 50 mg/kg; format: functional; conditions: sc, route subcutaneous; how it was run: as §2
[14] = system: Mus musculus; test: Effective dose against pentylenetetrazole intoxicity in mice administered orally; NE= no effect at 50 mg/kg; format: functional, organism-based; design: dose 50 mg/kg
[15] = system: Mus musculus; test: Effective dose against tetrabenazine induced ptosis in mice administered subcutaneously; NE= no effect at 50 mg/kg; format: functional, organism-based; design: dose 50 mg/kg; how it was run: as §2
[16] = system: Mus musculus; test: Effective dose against pentylenetetrazole intoxicity in mice administered through subcutaneous route;NE = no effect at 20 mg/kg; format: functional, organism-based; design: dose 20 mg/kg
[17] = species on record: Rattus norvegicus; test: Displacement of [3H]diazepam binding to rat cerebral cortex homogenates (Experiment 2); format: tissue-based; how it was run: as §1
[18] = species on record: Rattus norvegicus; test: Displacement of [3H]diazepam binding in rat cerebral cortex homogenates (Experiment 1); format: tissue-based; how it was run: as §1
[19] = system: Mus musculus; test: Effective dose against pentylenetetrazole intoxicity in mice administered through subcutaneous route; NE= no effect at 10 mg/kg; format: functional, organism-based; design: dose 10 mg/kg
[20] = system: Mus musculus; test: Percent inhibition against tetrabenazine induced ptosis in mice administered orally at 100 mg/kg; format: functional; conditions: route oral; how it was run: as §2
[21] = system: Mus musculus; test: Effective dose against pentylenetetrazole intoxicity in mice administered through subcutaneous route; NE = no effect at 10 mg/kg; format: functional, organism-based; design: dose 10 mg/kg
[22] = system: Mus musculus; test: Effective dose against pentylenetetrazole intoxicity in mice administered through subcutaneous route;NE= no effect at 10 mg/kg; format: functional, organism-based; design: dose 10 mg/kg
[23] = system: Mus musculus; test: Effective dose against pentylenetetrazole intoxicity in mice administered orally; NE = not effective at dose 50 mg/kg; format: functional, organism-based; design: dose 50 mg/kg
[24] = system: Mus musculus; test: Effective dose against pentylenetetrazole intoxicity in mice administered subcutaneously; NE = not effective at dose 10 mg/kg; format: functional, organism-based; design: dose 10 mg/kg
[25] = Mus musculus, po, read-out: ED50

| Structure (SMILES) | ED50 [2, 25] | K2 [3] | ED50 [4, 25] | ED50 [6] | also measured |
| --- | --- | --- | --- | --- | --- |
| O=C1CN=C(c2ccccc2Cl)c2cc(F)ccc2N1C1CCNCC1 | 29.4 mg/kg | 0.012 µM | 13.5 mg/kg |  | IC50 [1]: 877 nM |
| O=C1CN=C(c2ccccc2F)c2cc(Br)ccc2N1C1CCNCC1 | 2.7 mg/kg | 0.033 µM | 5.37 mg/kg |  | IC50 [1]: 288 nM; ED50 [5]: 4.54 mg/kg |
| CN1CCC(N2C(=O)CN=C(c3cccc(Cl)c3)c3cc(Cl)ccc32)CC1 |  | 23 µM |  | 19.3 mg/kg | ED50 [7]: inactive |
| CN1CCC(N2C(=O)CN=C(c3ccccc3F)c3cc(Cl)ccc32)CC1 | 2.7 mg/kg |  | 2.13 mg/kg | 1.3 mg/kg | ED50 [2]: 5.28 mg/kg; ED50 [8]: 0.71 mg/kg; ED50 [4]: 1.12 mg/kg; ED50 [9]: 3.67 mg/kg |
| O=C1CN=C(c2ccccc2F)c2cc(Cl)ccc2N1C1CCN(Cc2ccccc2)C1 (stereo not given) | 1.52 mg/kg | 0.27 µM |  |  | inhibition in vivo at 50 mg/kg [10]: 58% |
| CNC1=Nc2ccc(Cl)cc2C(c2ccccc2)=[N+]([O-])C1 [CHLORDIAZEPOXIDE] |  |  | 2.7 mg/kg |  | LD50 [11]: 877 mg/kg |
| CN1CCC(N2C(=O)CN=C(c3ccccc3F)c3ccc(Cl)cc32)CC1 |  | 0.69 µM |  |  | ED50 [12]: inactive; inhibition in vivo at 50 mg/kg [13]: 34%; ED50 [14]: inactive |
| CN1CCC(N2C(=O)CN=C(c3ccccc3F)c3ccc(C(F)(F)F)cc32)CC1 |  | 17 µM |  |  | ED50 [15]: inactive; ED50 [16]: inactive |
| CN1CCC(N2C(=O)CN=C(c3ccccc3F)c3cc([N+](=O)[O-])ccc32)CC1 |  |  |  | 17.7 mg/kg | K2 [17]: 24 µM; K2 [18]: 8.3 µM; ED50 [19]: inactive |
| CN1CCC(N2C(=O)CN=C(c3ccccc3)c3cc(Br)ccc32)CC1 | 21.4 mg/kg | 0.415 µM | 2.88 mg/kg |  | ED50 [5]: 17.4 mg/kg |
| CN1CCC(N2C(=O)C(O)N=C(c3ccccc3F)c3cc(Cl)ccc32)CC1 (stereo not given) | 2.41 mg/kg | 0.074 µM | 9.79 mg/kg |  |  |
| CN1CCCC(N2C(=O)CN=C(c3ccccc3Cl)c3cc(Cl)ccc32)C1 (stereo not given) | 12 mg/kg | 0.016 µM |  |  | inhibition in vivo at 100 mg/kg [20]: 21% |
| CN1CCC(N2C(=O)CN=C(c3ccccc3F)c3cc(F)ccc32)CC1 |  |  | 1.62 mg/kg | 0.27 mg/kg | IC50 [1]: 53700 nM; ED50 [8]: 26.9 mg/kg; ED50 [9]: 11.4 mg/kg |
| CN1CCC(N2C(=O)CN=C(c3ccccc3F)c3ccc(F)cc32)CC1 |  | 0.44 µM |  | 0.94 mg/kg | ED50 [19]: inactive; ED50 [14]: inactive |
| CN1CCC(N2C(=O)CN=C(c3ccccc3F)c3cccc(Cl)c32)CC1 |  | 4.7 µM |  | 2.66 mg/kg | ED50 [21]: inactive |
| CN1CCC(N2C(=O)CN=C(c3ccccc3F)c3cc(Br)ccc32)CC1 | 1.61 mg/kg | 0.049 µM | 3.85 mg/kg | 2.45 mg/kg | ED50 [8]: 0.79 mg/kg; ED50 [9]: 1.23 mg/kg |
| CN1CCC(N2C(=O)CN=C(c3ccccc3F)c3cc(N(C)C)ccc32)CC1 |  | 8.3 µM |  | 0.7 mg/kg | ED50 [22]: inactive |
| O=C1CN=C(c2ccccc2Cl)c2cc(Cl)ccc2N1C1CCCNC1 (stereo not given) | 16.2 mg/kg | 0.013 µM |  |  | inhibition in vivo at 50 mg/kg [10]: 57% |
| CN1CCC(N2C(=O)CN=C(c3ccccc3)c3ccccc32)CC1 |  |  | 0.38 mg/kg | 0.26 mg/kg | ED50 [23]: inactive; ED50 [24]: inactive |
| O=C1CN=C(c2ccccc2)c2cc(Br)ccc2N1C1CCNCC1 | 38.8 mg/kg | 0.57 µM | 0.76 mg/kg |  | IC50 [1]: 402 nM |
| Cc1ccc2c(c1)C(c1ccccc1F)=NCC(=O)N2C1CCN(C)CC1 |  | 0.26 µM |  | 0.84 mg/kg | ED50 [21]: inactive |

Reference: ChEMBL document CHEMBL1123005, “1-Azacycloalkyl-1,4-benzodiazepin-2-ones with antianxiety-antidepressant actions” (J Med Chem, 1985)
